Source: ChEMBL document CHEMBL3865831, “Cantharimide and Its Derivatives from the Blister Beetle Mylabris phalerata Palla” (J Nat Prod, 2016)

Tests used:
[1] = Cytotoxicity against human HCT116 cells measured after 72 hrs by MTT assay; type: functional, cell-based; conditions: HCT-116, 72 h
Procedure, shortened: (§1)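 Cells were exposed to serial dilutions of compound from 1.00 to 100 μg/mL for 72 h. MTT (400 μg/mL) was then added for 4 h, replaced with DMSO, and absorbance was read at 540 nm. Cantharidin was the positive control.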

[2] = Cytotoxicity against human HepG2.2.15 cells after 72 hrs by MTT assay; type: functional, cell-based; conditions: HepG2 2.2.15, 72 h; procedure, shortened: as §1
[3] = Cytotoxicity against human BGC823 cells measured after 72 hrs by MTT assay; type: functional, cell-based; conditions: BGC-823, 72 h; procedure, shortened: as §1
Hepatitis B virus [4] = assay: Antiviral activity against Hepatitis B virus infected human HepG2.2.15 cells assessed as inhibition of HBeAg secretion measured after 96 hrs by ELISA; type: functional; conditions: HepG2.2.15, 96 h
Procedure, shortened: (§2)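 HepG2.2.15 cells, stably transfected with the HBV genome, were grown for 24 h in DMEM with 10% FBS, 100 μg/mL G418 and penicillin/streptomycin at 37 °C under 5% CO2. Compounds diluted in culture medium were then added for 96 h. HBeAg or HBsAg in the collected medium was measured by ELISA. Adefovir dipivoxil was the positive control. Data are mean ± SD, n = 3.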

Hepatitis B virus [5] = assay: Antiviral activity against Hepatitis B virus infected human HepG2.2.15 cells assessed as inhibition of HBsAg secretion measured after 96 hrs by ELISA; type: functional; conditions: HepG2.2.15, 96 h; procedure, shortened: as §2
[6] = Toxicity against human HepG2.2.15 cells infected with HBV after 72 hrs by MTT assay; type: cell-based, HepG2 2.2.15; procedure, shortened: as §1
[7] = Selectivity index, ratio of CC50 for human HepG2.2.15 cells to IC50 for inhibition of HBeAg secretion in Hepatitis B virus infected human HepG2.2.15 cells; type: functional
Procedure, shortened: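 SI is CC50 in HepG2.2.15 cells divided by IC50 for HBeAg inhibition, the latter measured by ELISA of medium after 96 h of compound treatment. Values are from triplicate determinations.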

With `CC(=O)CN1C(=O)[C@@]2(C)[C@@H]3CC[C@@H](O3)[C@@]2(C)C1=O` the IC50 [1] was greater than 10 µM, the IC50 [2] was greater than 10 µM and the IC50 [3] was greater than 10 µM.

In the case of `C[C@@]12C(=O)NC(=O)[C@]1(CO)[C@H]1CC[C@@H]2O1`, the IC50 [1] is reported as greater than 10 µM, the IC50 [2] is reported as greater than 10 µM and the IC50 [3] is reported as greater than 10 µM.

With `C[C@@]12C(=O)N(CCCO)C(=O)[C@]1(CO)[C@H]1CC[C@@H]2O1` the IC50 [1] was greater than 10 µM, the IC50 [2] was greater than 10 µM and the IC50 [3] was greater than 10 µM.

Compound `CNC(=O)CCCN1C(=O)[C@@]2(C)[C@@H]3CC[C@@H](O3)[C@@]2(C)C1=O` has an IC50 [1] greater than 10 µM, an IC50 [2] greater than 10 µM and an IC50 [3] greater than 10 µM.

`C[C@@]12C(=O)N(CCO)C(=O)[C@]1(C)[C@H]1CC[C@@H]2O1` showed an IC50 (Hepatitis B virus [4]) of 62 µM, an IC50 [1] greater than 10 µM and an IC50 (Hepatitis B virus [5]) greater than 210 µM. For the same compound, the IC50 [2] was greater than 10 µM, the IC50 [3] was greater than 10 µM and the CC50 at 72 h [6] was greater than 420 µM.

Compound `C[C@@]12C(=O)N(CCCO)C(=O)[C@]1(C)[C@H]1CC[C@@H]2O1` has an IC50 [1] greater than 10 µM, an IC50 [2] greater than 10 µM and an IC50 [3] greater than 10 µM.

In the case of `C[C@@]12C(=O)NC(=O)[C@]1(C)[C@H]1CC[C@@H]2O1`, the IC50 (Hepatitis B virus [4]) is reported as 42 µM, the IC50 [1] is reported as greater than 10 µM and the “Ratio CC50/IC50” value [7] is reported as 6.7. It also gave an IC50 (Hepatitis B virus [5]) greater than 260 µM, an IC50 [2] greater than 10 µM and an IC50 [3] greater than 10 µM. For the same compound, the CC50 at 72 h [6] was 280 µM.

With `CN1C(=O)[C@@]2(C)[C@@H]3CC[C@@H](O3)[C@@]2(CO)C1=O` the IC50 [1] was greater than 10 µM, the IC50 [2] was greater than 10 µM and the IC50 [3] was greater than 10 µM.

`C[C@@]12C(=O)N(CCO)C(=O)[C@]1(CO)[C@H]1CC[C@@H]2O1` gave an IC50 [1] greater than 10 µM, an IC50 [2] greater than 10 µM and an IC50 [3] greater than 10 µM.

For `C[C@@]12C(=O)N(CCc3ccc(O)cc3)C(=O)[C@]1(C)[C@H]1CC[C@@H]2O1`, the IC50 (Hepatitis B virus [4]) was 58 µM, the IC50 [1] was greater than 10 µM and the IC50 (Hepatitis B virus [5]) was greater than 160 µM. For the same compound, the IC50 [2] was greater than 10 µM, the IC50 [3] was greater than 10 µM and the CC50 at 72 h [6] was greater than 320 µM.

With `CC(C)(C)C(=O)OCOP(=O)(COCCn1cnc2c(N)ncnc21)OCOC(=O)C(C)(C)C` [ADEFOVIR DIPIVOXIL] the IC50 (Hepatitis B virus [4]) was 290 µM, the IC50 (Hepatitis B virus [5]) was 270 µM and the CC50 at 72 h [6] was greater than 400 µM.

`C[C@]12C(=O)N(CCCO)C(=O)[C@H]1[C@@H]1CC[C@H]2O1` gave an IC50 [1] greater than 10 µM, an IC50 [2] greater than 10 µM and an IC50 [3] greater than 10 µM.

Compound `C[C@@]12C(=O)N(CCCCN3C(=O)[C@@]4(C)[C@@H]5CC[C@@H](O5)[C@@]4(C)C3=O)C(=O)[C@]1(C)[C@H]1CC[C@@H]2O1` has an IC50 (Hepatitis B virus [4]) of 19 µM, an IC50 [1] greater than 10 µM and an IC50 (Hepatitis B virus [5]) greater than 110 µM. It also gave an IC50 [2] greater than 10 µM, an IC50 [3] greater than 10 µM and a CC50 at 72 h [6] greater than 220 µM.

Compound `C[C@]12C(=O)N(CC(N)=O)C(=O)[C@H]1[C@@H]1CC[C@H]2O1` has an IC50 [1] greater than 10 µM, an IC50 [2] greater than 10 µM and an IC50 [3] greater than 10 µM.

Compound `C[C@@]12C(=O)N(CCCN3C(=O)[C@@]4(C)[C@@H]5CC[C@@H](O5)[C@@]4(C)C3=O)C(=O)[C@]1(C)[C@H]1CC[C@@H]2O1` has an IC50 [1] greater than 10 µM, an IC50 [2] greater than 10 µM and an IC50 [3] greater than 10 µM.

Work on `CNC(=O)CCCN1C(=O)[C@H]2[C@@H]3CC[C@@H](O3)[C@@]2(C)C1=O` yielded an IC50 [1] greater than 10 µM, an IC50 [2] greater than 10 µM and an IC50 [3] greater than 10 µM.

In the case of `C[C@]12C(=O)NC(=O)[C@H]1[C@@H]1CC[C@H]2O1`, the IC50 [1] is reported as greater than 10 µM, the IC50 [2] is reported as greater than 10 µM and the IC50 [3] is reported as greater than 10 µM.

For `C[C@@]12C(=O)N(CCC(N)=O)C(=O)[C@]1(C)[C@H]1CC[C@@H]2O1`, the IC50 [1] was greater than 10 µM, the IC50 [2] was greater than 10 µM and the IC50 [3] was greater than 10 µM.

`C[C@@]12C(=O)N(CC(N)=O)C(=O)[C@]1(C)[C@H]1CC[C@@H]2O1` gave an IC50 [1] greater than 10 µM, an IC50 [2] greater than 10 µM and an IC50 [3] greater than 10 µM.
